Key:
TNF = settings: read-out: 50% inhibitory concentration [IC50], TNF inhibition; in vitro; cited from earlier work
[1] = cited from earlier work
sTNFα = sTNFα (Homo sapiens, UniProt P01375); test: sTNFα target occupancy, ex vivo zymosan stimulation of blood, ELISA; type: in vivo
Summary of the method: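 Blood came from the 400 and 600 mg single-dose cohorts (pre-dose and 3 h post-dose) and all multiple-dose cohorts (pre-dose Day 1; pre-dose and 3 h Day 14). It was stimulated ex vivo with zymosan. ELISA measured total and compound-occupied TNFα to derive percent occupancy and percent change from baseline, summarised descriptively by group and time point.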

[2] = test system: collagen-induced arthritis mouse model; settings: cited from earlier work
[3] = Food effect study: plasma pharmacokinetics; type: in vivo, human; settings: for AUC (0 to infinity), geometric mean / AUC (0 to infinity), mean ± SD / C max, geometric mean / C max, mean ± SD / t 1/2z, geometric mean / t 1/2z, mean ± SD / t lag, median / t max, median: 200 mg single dose

Sequence of sTNFα (P01375 77-233 limits assumed): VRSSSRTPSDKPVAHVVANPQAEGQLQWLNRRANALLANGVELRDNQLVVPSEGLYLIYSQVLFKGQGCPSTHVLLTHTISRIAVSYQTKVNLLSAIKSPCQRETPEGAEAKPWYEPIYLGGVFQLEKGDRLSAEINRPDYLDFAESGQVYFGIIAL

CN1C(=O)c2cccc(OC(F)F)c2[C@H]2C[C@@H]1c1nc3ccc(-c4cnc(C5(N)CCC5)nc4)cc3n12 [Balinatunfib]
IC50 (TNF): 35 nM
bioavailability ([1]; across animal species): moderate to high
fraction unbound ([1]; preclinical studies): high
tissue distribution ([1]; preclinical studies): high
sTNFα occupancy, mean (sTNFα; MAD 100 mg BID, D14 0 h): 103.1%
sTNFα occupancy, median (sTNFα; MAD 100 mg BID, D14 0 h): 104.0%
sTNFα occupancy, mean (sTNFα; MAD 100 mg BID, D14 3 h): 104.9%
sTNFα occupancy, median (sTNFα; MAD 100 mg BID, D14 3 h): 105.3%
sTNFα occupancy, mean (sTNFα; MAD 100 mg QD, D14 0 h): 95.0%
sTNFα occupancy, median (sTNFα; MAD 100 mg QD, D14 0 h): 96.8%
sTNFα occupancy, mean (sTNFα; MAD 100 mg QD, D14 3 h): 97.2%
sTNFα occupancy, median (sTNFα; MAD 100 mg QD, D14 3 h): 98.4%
sTNFα occupancy, mean (sTNFα; MAD 200 mg BID, D14 0 h): 101.1%
sTNFα occupancy, median (sTNFα; MAD 200 mg BID, D14 0 h): 101.8%
sTNFα occupancy, mean (sTNFα; MAD 200 mg BID, D14 3 h): 105.2%
sTNFα occupancy, median (sTNFα; MAD 200 mg BID, D14 3 h): 106.6%
sTNFα occupancy, mean (sTNFα; MAD 300 mg BID, D14 0 h): 101.3%
sTNFα occupancy, median (sTNFα; MAD 300 mg BID, D14 0 h): 101.8%
sTNFα occupancy, mean (sTNFα; MAD 300 mg BID, D14 3 h): 99.8%
sTNFα occupancy, median (sTNFα; MAD 300 mg BID, D14 3 h): 102.8%
sTNFα target occupancy (sTNFα; SAD 400 mg and 600 mg cohorts, 3 hours after dosing): ~ 100%
sTNFα occupancy, mean (sTNFα; SAD 400 mg, D1 3 h): 102.2%
sTNFα occupancy, median (sTNFα; SAD 400 mg, D1 3 h): 105.3%
sTNFα occupancy, mean (sTNFα; SAD 600 mg, D1 3 h): 109.3%
sTNFα occupancy, median (sTNFα; SAD 600 mg, D1 3 h): 109.2%
average free efficacious exposure in mice ([2]; collagen-induced arthritis mouse model): 24 nM
efficacy in collagen-induced arthritis mouse model ([2]; in vivo): antibody‐like efficacy
AUC higher in the fed state than in the fasted state ([3]; 200 mg): 18%
AUClast higher in the fed state than in the fasted state ([3]; 200 mg): 16%
C max higher in the fed state than in the fasted state ([3]; 200 mg): 14%
delay of maximum plasma concentrations, fed compared to fasted ([3]; 200 mg): 1 h
AUC (0 to infinity), geometric mean ([3]; fasted): (2,010) [26] ng·h/mL
AUC (0 to infinity), mean ± SD ([3]; fasted): 2,060 ± 539 ng·h/mL
C max, geometric mean ([3]; fasted): (119) [32] ng/mL
C max, mean ± SD ([3]; fasted): 123 ± 39.5 ng/mL
t 1/2z, geometric mean ([3]; fasted): (21.9) [23] h
t 1/2z, mean ± SD ([3]; fasted): 22.5 ± 5.23 h
t lag, median ([3]; fasted): 0.00 h
t max, median ([3]; fasted): 3.00 h
AUC (0 to infinity), geometric mean ([3]; fed): (2,340) [33] ng·h/mL
AUC (0 to infinity), mean ± SD ([3]; fed): 2,430 ± 815 ng·h/mL
C max, geometric mean ([3]; fed): (132) [35] ng/mL
C max, mean ± SD ([3]; fed): 138 ± 48.1 ng/mL
t 1/2z, geometric mean ([3]; fed): (27.3) [18] h
t 1/2z, mean ± SD ([3]; fed): 27.6 ± 4.84 h
t lag, median ([3]; fed): 0.00 h
t max, median ([3]; fed): 4.00 h
AUC geometric mean ratio, point estimate ([3]; 200 mg, fed vs. fasted): 1.18
AUClast geometric mean ratio, point estimate ([3]; 200 mg, fed vs. fasted): 1.16
C max geometric mean ratio, point estimate ([3]; 200 mg, fed vs. fasted): 1.14
effect of food on the PK characteristics ([3]; high-fat meal): no relevant effects
